Measurements from ChEMBL document CHEMBL1128532, “Antidiabetic agents: a new class of reversible carnitine palmitoyltransferase I inhibitors” (J Med Chem, 1995).
pIC50, pKi: −log10 of the molar value. Several values for one entry are separate records, joined by “and”; a condition that tells them apart may be missing. Equal entries are not always repeated.

Key:
[1] = target: T1, Carnitine O-palmitoyltransferase 1, liver isoform (Rattus norvegicus, UniProt P32198); experiment: In vitro inhibition of carnitine palmitoyltransferase I with respect to palmitoyl CoA in rat
T1 sequence (P32198 whole entry): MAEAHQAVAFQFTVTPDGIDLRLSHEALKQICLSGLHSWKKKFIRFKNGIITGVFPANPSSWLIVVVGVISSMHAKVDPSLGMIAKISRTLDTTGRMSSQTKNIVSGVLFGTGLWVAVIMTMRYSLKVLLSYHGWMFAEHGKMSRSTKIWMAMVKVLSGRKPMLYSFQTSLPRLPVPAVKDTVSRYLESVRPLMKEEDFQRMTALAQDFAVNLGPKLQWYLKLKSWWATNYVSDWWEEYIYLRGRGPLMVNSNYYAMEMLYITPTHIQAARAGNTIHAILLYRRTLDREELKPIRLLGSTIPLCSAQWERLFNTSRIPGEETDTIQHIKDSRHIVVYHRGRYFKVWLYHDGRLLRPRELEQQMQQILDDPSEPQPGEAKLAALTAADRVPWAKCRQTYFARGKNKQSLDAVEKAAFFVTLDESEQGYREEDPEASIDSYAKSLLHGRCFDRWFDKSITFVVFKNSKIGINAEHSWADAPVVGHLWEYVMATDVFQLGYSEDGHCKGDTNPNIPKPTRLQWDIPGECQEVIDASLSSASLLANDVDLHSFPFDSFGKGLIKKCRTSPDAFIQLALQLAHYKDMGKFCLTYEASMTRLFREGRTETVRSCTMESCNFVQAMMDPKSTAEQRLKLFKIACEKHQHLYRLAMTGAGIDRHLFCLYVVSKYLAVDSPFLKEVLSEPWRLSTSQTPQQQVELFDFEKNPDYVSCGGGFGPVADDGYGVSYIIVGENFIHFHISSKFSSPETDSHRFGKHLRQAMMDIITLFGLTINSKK

Rattus norvegicus [2] = experiment: Blood glucose level in NIDDM rats after 11 days of treatment at a dose 21.9 […] Blood samples taken 6 hr post-dose in a 6 hr fasted state; assay type: functional
In short: (§1)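 NIDDM model: fat-fed, low-dose streptozotocin-treated rats. Oral gavage once daily for 11 days at 0 to 87.5 mg/kg/d. Blood sampled 6 h post-dose, with rats in a 6 h fasted state. Blood glucose reported in mg/dL as mean ± error. Significance tested against vehicle control (p<0.05, p<0.01).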

Rattus norvegicus [3] = experiment: Blood glucose level in NIDDM rats after 11 days of treatment at a dose 32.9 mg/kg/d Blood samples taken 6 hr post-dose in a 6 hr fasted state; assay type: functional; in short: as §1
Rattus norvegicus [4] = organism: Rattus norvegicus; experiment: Blood glucose level in NIDDM rats after 11 days of treatment Blood samples taken 6 hr post-dose in a 6 hr fasted state.; assay type: functional; in short: as §1
Rattus norvegicus [5] = experiment: Blood glucose level in NIDDM rats after 11 days of treatment at a dose 0 mg/kg/d Blood samples taken 6 hr post-dose in a 6 hr fasted state; assay type: functional; in short: as §1
Rattus norvegicus [6] = experiment: Blood glucose level in NIDDM rats after 11 days of treatment at a dose 21.9 mg/kg/d Blood samples taken 6 hr post-dose in a 6 hr fasted state; assay type: functional; in short: as §1
Rattus norvegicus [7] = organism: Rattus norvegicus; experiment: Inhibition of production of ketones in rat liver homogenates; assay type: functional
In short: (§2)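 Fatty acid oxidation was read as the fall in ketone production, tested in rat liver homogenates and in hepatocytes isolated from 18 h fasted rats. IC50 ± SE was taken from concentration-response data. Where no reasonable dose response was seen, the highest dose tested is given instead.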

Rattus norvegicus [8] = organism: Rattus norvegicus; experiment: Inhibition of production of ketones in rat liver hepatocytes from 18 hr fasted rats; assay type: functional; settings: Hepatocyte; in short: as §2

SMILES	pIC50 (Rattus norvegicus [7])	pIC50 (Rattus norvegicus [8])	also measured
CCCCCCCCCCCCCCOP(=O)([O-])O[C@H](CC(=O)O)C[N+](C)(C)C	4.55	5.47	pKi [1]: 5.44; Glucose level (Rattus norvegicus [2]): 164 mg/dL; Glucose level (Rattus norvegicus [3]): 179 mg/dL and 93 mg/dL; Glucose level (Rattus norvegicus [4]): 197 mg/dL; Glucose level (Rattus norvegicus [5]): 197 mg/dL; Glucose level (Rattus norvegicus [6]): 164 mg/dL
CCCCCCCCCCCCCCCP(=O)([O-])NC(CC(=O)O)C[N+](C)(C)C (configuration not stated)	< 4.00	< 3.52	–
CCCCCCCCCCCCCCCP(=O)([O-])O[C@H](CC(=O)O)C[N+](C)(C)C	4.44	5.52	–
CCCCCCCCCCCCCCOP(=O)([O-])O[C@@H](CC(=O)O)C[N+](C)(C)C	< 3.52	3.66	–
CCCCCCCCCCCCCCP(=O)([O-])CC(CC(=O)O)C[N+](C)(C)C (configuration not stated)	< 3.52	< 3.52	–
CCCCCCCCCCCCCCOP(=O)([O-])N[C@H](CC(=O)O)C[N+](C)(C)C	4.62	4.34	–
CCCCCCCCCCCCCCCP(=O)([O-])O[C@@H](CC(=O)O)C[N+](C)(C)C	< 4.00	< 3.52	–
CCCCCCCCCCCCCCCC(=O)NC(CC(=O)[O-])C[N+](C)(C)C (configuration not stated)	5.89	5.92	–
